This is an account of results in ChEMBL document CHEMBL4400511, “Benzothiopyranoindole- and pyridothiopyranoindole-based antiproliferative agents targeting topoisomerases” (2019).

Experiment [1] concerns HeLa. As to the kind of experiment: Induction of apoptosis in human HeLa cells assessed as late apoptotic cells at 20 uM after 18 hrs by Annexin-V-FITC/propidium iodide staining based flow cytometric analysis (reference value: 2.2%). The format is functional. In a few lines: (§1)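 HeLa cells were incubated 18 h without compound (control) or at 20 and 80 µM. They were stained with FITC-annexin V and propidium iodide and analysed by dual-parameter flow cytometry. Cells were scored as viable, early apoptotic, late apoptotic or necrotic.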

In experiment [2] the test system is HeLa. As to the kind of experiment: Induction of apoptosis in human HeLa cells assessed as early apoptotic cells at 20 uM after 18 hrs by Annexin-V-FITC/propidium iodide staining based flow cytometric analysis (reference value: 5.6%). The format is functional. In a few lines: as §1
The subject of experiment [3] is HeLa. The experiment can be described thus: Induction of apoptosis in human HeLa cells assessed as viable cells at 20 uM after 18 hrs by Annexin-V-FITC/propidium iodide staining based flow cytometric analysis (reference value: 91.6%). The following applies: read-out: Activity. The format is functional. The procedure, abridged: as §1
For experiment [4], the target named is T1, DNA topoisomerase 1 (Homo sapiens) (UniProt P11387).
T1 sequence (whole entry): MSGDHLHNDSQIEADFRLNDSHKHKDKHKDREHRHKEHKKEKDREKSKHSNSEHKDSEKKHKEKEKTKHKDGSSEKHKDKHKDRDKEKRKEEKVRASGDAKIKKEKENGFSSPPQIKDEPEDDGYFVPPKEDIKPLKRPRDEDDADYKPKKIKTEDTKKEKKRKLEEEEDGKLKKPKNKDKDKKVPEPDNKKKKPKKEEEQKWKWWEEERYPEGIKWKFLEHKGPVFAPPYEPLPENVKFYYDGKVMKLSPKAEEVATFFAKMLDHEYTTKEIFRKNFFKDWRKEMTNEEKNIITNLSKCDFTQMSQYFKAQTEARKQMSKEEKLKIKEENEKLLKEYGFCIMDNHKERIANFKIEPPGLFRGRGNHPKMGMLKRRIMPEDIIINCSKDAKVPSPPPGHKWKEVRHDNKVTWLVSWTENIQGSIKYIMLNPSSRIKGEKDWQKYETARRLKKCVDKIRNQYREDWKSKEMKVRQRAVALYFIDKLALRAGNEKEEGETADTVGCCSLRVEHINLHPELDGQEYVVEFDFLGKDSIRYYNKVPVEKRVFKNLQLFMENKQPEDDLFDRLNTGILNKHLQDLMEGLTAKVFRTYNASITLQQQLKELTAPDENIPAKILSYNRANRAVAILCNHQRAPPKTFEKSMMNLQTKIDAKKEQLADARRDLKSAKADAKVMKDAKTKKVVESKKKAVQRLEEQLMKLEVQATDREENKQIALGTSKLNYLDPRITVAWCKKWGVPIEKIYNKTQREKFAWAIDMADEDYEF
The experiment can be described thus: Poison activity at recombinant human topoisomerase-1 assessed as stabilization of covalent topo-1-DNA cleavage complex by measuring nicked DNA formation using supercoiled pBR322 DNA as substrate after 60 mins by agarose gel electrophoresis method. The procedure, abridged: (§2)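 Cleavable-complex assay: supercoiled pBR322 DNA was incubated with Topo I, with or without compound at a series of µM concentrations. Nicked DNA formation marks covalent complex stabilisation. Reference is 0.5 µM camptothecin.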

In experiment [5] the test system is HeLa. The experiment can be described thus: Induction of apoptosis in human HeLa cells assessed as late apoptotic cells at 80 uM after 18 hrs by Annexin-V-FITC/propidium iodide staining based flow cytometric analysis (reference value: 2.2%). The class given is functional. In a few lines:
as §1

In a further experiment the test system is MSTO-211H. As to the kind of experiment: Growth inhibition in human MSTO-211H cells after 72 hrs by trypan blue dye-based assay. The class given is functional. In a few lines: (§3)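 Three human tumour lines were used: HeLa (cervix adenocarcinoma), A-431 (epidermoid/squamous carcinoma) and MSTO-211H (biphasic mesothelioma). GI50 is the µM concentration giving 50% cell death relative to the untreated control culture. Ellipticine was run as reference.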

The target of experiment [6] is DNA topoisomerase 2-alpha (Homo sapiens) (UniProt P11388). The experiment can be described thus: Poison activity at recombinant human topoisomerase-2 assessed as stabilization of covalent topo-2-DNA cleavage complex by measuring linear DNA formation up to 50 uM using supercoiled pBR322 DNA as substrate after 60 mins by agarose gel electrophoresis method. In a few lines:
(§4)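 Cleavable-complex assay: supercoiled pBR322 DNA was incubated with Topo II, with or without compound at a series of µM concentrations. Enzyme-mediated linear DNA marks cleavage-complex stabilisation. Reference poison is 10 µM m-AMSA.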

Experiment [7] deals with HeLa. As to the kind of experiment: Induction of apoptosis in human HeLa cells assessed as early apoptotic cells at 80 uM after 18 hrs by Annexin-V-FITC/propidium iodide staining based flow cytometric analysis (reference value: 5.6%). The format is functional. In a few lines:
as §1

For experiment [8], the system named is HeLa. As to the kind of experiment: Induction of apoptosis in human HeLa cells assessed as viable cells at 80 uM after 18 hrs by Annexin-V-FITC/propidium iodide staining based flow cytometric analysis (reference value: 91.6%). The class given is functional. The following applies: read-out: Activity. The procedure, abridged:
as §1

The subject of experiment [9] is HeLa. As to the kind of experiment: Induction of apoptosis in human HeLa cells assessed as necrotic cells at 20 uM after 18 hrs by Annexin-V-FITC/propidium iodide staining based flow cytometric analysis (reference value: 0.7%). The format is functional. The procedure, abridged:
as §1

The target of experiment [10] is T1, DNA topoisomerase 1 (Homo sapiens). The experiment can be described thus: Poison activity at recombinant human topoisomerase-1 assessed as stabilization of covalent topo-1-DNA cleavage complex by measuring nicked DNA formation at 0.5 to 50 uM using supercoiled pBR322 DNA as substrate after 60 mins by agarose gel electrophoresis method. The procedure, abridged: as §2

Experiment [11] has the same target. As to the kind of experiment: Inhibition of recombinant human topoisomerase 1 assessed as decrease in relaxation of supercoiled pBR322 DNA after 60 mins by ethidium bromide staining based agarose gel electrophoresis method. The procedure, abridged: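 Human recombinant Topo I was incubated with supercoiled pBR322 DNA, with or without compound at a series of µM concentrations. Read-out is the number of relaxed topoisomers formed.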

The subject of another experiment is A-431. The experiment can be described thus: Growth inhibition in human A431 cells after 72 hrs by trypan blue dye-based assay. The class given is functional. The note with it: A-431, 72 h. In a few lines: as §3
The subject of experiment [12] is Salmon testes DNA. As to the kind of experiment: Binding affinity to salmon DNA at compound to DNA ratio of 0.02 to 0.04 by linear flow dichroism analysis. The format is nucleic-acid assay. The following applies: Salmonidae.
Experiment [13] has as its system HeLa. As to the kind of experiment: Growth inhibition in human HeLa cells after 72 hrs by trypan blue dye-based assay. The format is functional. The procedure, abridged: as §3
In experiment [14] the test system is HeLa. As to the kind of experiment: Induction of apoptosis in human HeLa cells assessed as necrotic cells at 80 uM after 18 hrs by Annexin-V-FITC/propidium iodide staining based flow cytometric analysis (reference value: 0.7%). The class given is functional. The procedure, abridged: as §1
Experiment [15] has as its target DNA topoisomerase 2-alpha (Homo sapiens) (UniProt P11388). As to the kind of experiment: Inhibition of recombinant human topoisomerase 2alpha assessed as decrease in relaxation of supercoiled pBR322 DNA after 60 mins by ethidium bromide staining based agarose gel electrophoresis method. The procedure, abridged:
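Topo II was incubated with supercoiled pBR322 DNA, with or without compound at a series of µM concentrations. Read-out is topoisomer formation from supercoiled DNA on a gel. Reference is 10 µM m-AMSA.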

For experiment [16] the target is unchanged. The experiment can be described thus: Poison activity at recombinant human topoisomerase-2 assessed as stabilization of covalent topo-2-DNA cleavage complex by measuring linear DNA formation at 10 uM using supercoiled pBR322 DNA as substrate after 60 mins by agarose gel electrophoresis method. The procedure, abridged:
as §4

Experiment [17] has as its system Salmon testes DNA. As to the kind of experiment: Binding affinity to salmon DNA at compound to DNA ratio of 0.08 by linear flow dichroism analysis. The class given is nucleic-acid assay. The following applies: Salmonidae.

Activity calls are given as the source filed them. No cut-off for these calls is given here.

Chain of DNA topoisomerase 2-alpha (Homo sapiens) (P11388 whole entry): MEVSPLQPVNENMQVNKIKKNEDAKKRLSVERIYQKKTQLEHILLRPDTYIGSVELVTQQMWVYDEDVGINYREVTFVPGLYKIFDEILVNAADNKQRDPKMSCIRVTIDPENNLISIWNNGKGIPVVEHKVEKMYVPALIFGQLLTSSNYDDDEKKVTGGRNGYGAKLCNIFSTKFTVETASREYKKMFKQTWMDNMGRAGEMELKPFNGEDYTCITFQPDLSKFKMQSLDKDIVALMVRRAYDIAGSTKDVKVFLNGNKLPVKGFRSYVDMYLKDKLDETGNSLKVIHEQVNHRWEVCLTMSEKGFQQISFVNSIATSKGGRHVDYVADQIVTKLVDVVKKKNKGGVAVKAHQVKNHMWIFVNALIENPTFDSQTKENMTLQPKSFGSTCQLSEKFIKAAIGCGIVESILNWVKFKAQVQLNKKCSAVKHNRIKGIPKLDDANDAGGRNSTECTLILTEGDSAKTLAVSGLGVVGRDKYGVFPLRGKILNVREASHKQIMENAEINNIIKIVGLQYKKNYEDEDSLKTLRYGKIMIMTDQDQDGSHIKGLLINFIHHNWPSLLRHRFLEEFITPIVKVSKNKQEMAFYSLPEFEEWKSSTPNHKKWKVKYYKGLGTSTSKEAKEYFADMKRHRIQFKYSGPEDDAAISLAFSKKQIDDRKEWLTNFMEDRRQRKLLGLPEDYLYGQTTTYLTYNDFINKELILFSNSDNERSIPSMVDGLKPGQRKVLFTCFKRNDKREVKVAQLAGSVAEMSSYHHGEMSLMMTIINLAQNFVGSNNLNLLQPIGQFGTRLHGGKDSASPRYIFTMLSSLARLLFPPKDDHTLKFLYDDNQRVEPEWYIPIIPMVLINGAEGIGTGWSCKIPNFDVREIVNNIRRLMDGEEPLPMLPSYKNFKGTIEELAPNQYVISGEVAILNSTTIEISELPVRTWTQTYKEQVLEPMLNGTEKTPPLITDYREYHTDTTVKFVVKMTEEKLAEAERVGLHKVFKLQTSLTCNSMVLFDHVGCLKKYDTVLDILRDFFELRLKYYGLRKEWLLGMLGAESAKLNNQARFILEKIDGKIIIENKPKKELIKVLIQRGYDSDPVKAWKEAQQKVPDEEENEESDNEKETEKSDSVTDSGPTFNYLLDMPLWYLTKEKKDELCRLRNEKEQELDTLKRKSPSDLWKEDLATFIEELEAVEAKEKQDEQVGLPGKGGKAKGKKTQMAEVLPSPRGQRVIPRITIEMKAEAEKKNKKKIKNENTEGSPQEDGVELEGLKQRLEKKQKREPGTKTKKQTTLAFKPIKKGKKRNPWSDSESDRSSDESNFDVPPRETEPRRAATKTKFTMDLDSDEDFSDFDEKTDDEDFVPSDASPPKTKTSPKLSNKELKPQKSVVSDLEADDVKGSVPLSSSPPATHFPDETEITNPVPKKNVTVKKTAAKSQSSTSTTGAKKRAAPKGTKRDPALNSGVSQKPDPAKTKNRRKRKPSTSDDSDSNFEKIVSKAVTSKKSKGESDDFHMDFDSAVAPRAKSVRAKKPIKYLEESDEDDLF

`COc1cc2c3sc4ccccc4c(=O)c3n(CCN(C)C)c2cc1OC`: the Activity in the experiment on HeLa [1] is 2.7%; in the experiment on HeLa [2] it was 8.6%; in experiment [4], “Dose-dependent effect”; in the experiment on HeLa [5] it was 17%; in the experiment with HeLa [7], 31.5%; in the experiment on HeLa [9], 2%. For the same molecule, the Activity in the experiment with HeLa [14] is listed as 7.7%. Further, the viability at 20 µM with HeLa [3] was found to be 86.7%. In addition, the GI50 was determined as 310 nM with MSTO-211H, 330 nM in the experiment on A-431 and 820 nM with HeLa [13]. Besides, the result in experiment [6] was inactive. Besides, in the experiment on HeLa [8], the viability at 80 µM is 43.8%. For the same molecule, the result (in [10]; in the experiment with Salmon testes DNA [12]) was Active. Also, the inhibition entry in experiment [11] and in experiment [15] was “Dose-dependent effect” each time.
Consider `COc1cc2c3sc4ncccc4c(=O)c3n(CCN(C)C)c2cc1OC`, for which, in experiment [4], the Activity result is “Dose-dependent effect”. The GI50 with MSTO-211H stood at 350 nM; with A-431 it was 710 nM; in the experiment on HeLa [13], 1700 nM. Also, the outcome in [6] was inactive. Also, the result (in experiment [10]; in the experiment on Salmon testes DNA [12]) was Active. Further, the inhibition entry in experiment [11] and in experiment [15] was “Dose-dependent effect” throughout.
As for `Cc1c2ccncc2c(C)c2c1[nH]c1ccccc12` [ELLIPTECINE], the GI50 in the experiment with MSTO-211H amounted to 770 nM; in the experiment on A-431, 650 nM; in the experiment with HeLa [13], 470 nM. Further, the outcome in the experiment on Salmon testes DNA [12] was Active.
For the molecule `CCN(CC)CCn1c2ccc(OC)cc2c2sc3ccccc3c(=O)c21`, the outcome (in experiment [16]; in the experiment on Salmon testes DNA [17]) was Active. Besides, the GI50 in the experiment on MSTO-211H was found to be 1610 nM; with A-431 it was 2080 nM; in the experiment on HeLa [13], 2790 nM. Further, the result in experiment [10] was inactive. Besides, the inhibition entry in experiment [11] and in [15] was “Dose-dependent effect” each time.
